Measured values: ChEMBL document CHEMBL2417404, “Synthesis and structure-activity relationship (SAR) of 2-methyl-4-oxo-3-oxetanylcarbamic acid esters, a class of potent N-acylethanolamine acid amidase (NAAA) inhibitors” (J Med Chem, 2013)
Each block holds one compound with its values, some of them ahead of it.

What was measured:
[1] = target: T1, N-acylethanolamine-hydrolyzing acid amidase (Rattus norvegicus, UniProt Q5KTC7); assay: Inhibition of Sprague Dawley rat lung native NAAA enzyme using heptadecenoylethanolamide as substrate preincubated for 30 mins followed by substrate addition measured after 30 mins by UPLC-MS analysis
T1 sequence (Q5KTC7 whole entry): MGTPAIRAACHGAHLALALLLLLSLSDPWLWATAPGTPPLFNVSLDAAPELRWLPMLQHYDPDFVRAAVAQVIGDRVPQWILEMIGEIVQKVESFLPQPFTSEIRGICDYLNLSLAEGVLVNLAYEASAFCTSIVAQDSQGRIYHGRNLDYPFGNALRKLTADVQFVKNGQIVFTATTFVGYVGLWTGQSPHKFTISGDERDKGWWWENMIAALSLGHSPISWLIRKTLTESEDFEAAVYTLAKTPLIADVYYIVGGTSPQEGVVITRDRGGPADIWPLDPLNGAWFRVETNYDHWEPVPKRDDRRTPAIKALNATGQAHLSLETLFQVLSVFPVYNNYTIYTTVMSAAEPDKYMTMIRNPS
Procedure, shortened: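 Native enzyme from lungs of male Sprague-Dawley rats (275-300 g). Lungs were homogenized in 20 mM Tris-HCl pH 7.4 with 0.32 M sucrose, spun at 800g, then the supernatant at 12000g. The pellet was freeze/thawed in PBS, and the final 105000g pellet was used. Protein (10 μg) was preincubated with compound or vehicle for 30 min at 37 °C in NaH2PO4/citrate buffer pH 4.5 with 0.1% Triton X-100 and 3 mM DTT. Then 50 μM substrate, 37 °C, 30 min, duplicates. Heptadecenoic acid quantified against heptadecanoic acid internal standard. IC50 by fixed-slope nonlinear regression.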

[2] = Selectivity ratio of IC50 for rat NAAA to IC50 for human NAAA
[3] = target: T2, Acid ceramidase (Rattus norvegicus) (UniProt Q6P7S1); assay: Inhibition of rat lung acid ceramidase overexpressed in HEK293 cells using N-Lauroyl ceramide as substrate preincubated at 10 uM for 30 mins followed by substrate addition by LC-MS analysis; assay type: cell-based
T2 sequence (whole entry): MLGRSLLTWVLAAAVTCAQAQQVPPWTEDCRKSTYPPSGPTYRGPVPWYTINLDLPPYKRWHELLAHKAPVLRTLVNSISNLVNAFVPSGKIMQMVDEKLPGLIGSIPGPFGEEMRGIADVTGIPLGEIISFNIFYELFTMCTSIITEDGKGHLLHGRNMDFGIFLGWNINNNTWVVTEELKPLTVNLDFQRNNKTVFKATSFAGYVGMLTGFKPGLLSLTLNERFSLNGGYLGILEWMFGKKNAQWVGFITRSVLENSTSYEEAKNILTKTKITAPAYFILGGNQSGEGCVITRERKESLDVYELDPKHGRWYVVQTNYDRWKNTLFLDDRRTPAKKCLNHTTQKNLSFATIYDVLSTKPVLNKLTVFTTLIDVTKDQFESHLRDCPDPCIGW
Procedure, shortened: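 Enzyme (25 μg) from HEK293 cells overexpressing rat AC was preincubated with compound for 30 min at 37 °C in 100 mM NaH2PO4, 100 mM trisodium citrate, 0.1% Triton X-100, 3 mM DTT, pH 4.5. Then 100 μM N-lauroyl ceramide was added. Lauric acid (m/z 199) was measured by negative-ion LC-MS with heptadecanoic acid (m/z 269) as internal standard.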

[4] = target: T3, Fatty-acid amide hydrolase 1 (Rattus norvegicus) (UniProt P97612); assay: Inhibition of rat brain FAAH using [3H]anandamide as substrate preincubated at 10 uM for 10 mins followed by substrate addition by liquid scintillation counting
T3 sequence (whole entry): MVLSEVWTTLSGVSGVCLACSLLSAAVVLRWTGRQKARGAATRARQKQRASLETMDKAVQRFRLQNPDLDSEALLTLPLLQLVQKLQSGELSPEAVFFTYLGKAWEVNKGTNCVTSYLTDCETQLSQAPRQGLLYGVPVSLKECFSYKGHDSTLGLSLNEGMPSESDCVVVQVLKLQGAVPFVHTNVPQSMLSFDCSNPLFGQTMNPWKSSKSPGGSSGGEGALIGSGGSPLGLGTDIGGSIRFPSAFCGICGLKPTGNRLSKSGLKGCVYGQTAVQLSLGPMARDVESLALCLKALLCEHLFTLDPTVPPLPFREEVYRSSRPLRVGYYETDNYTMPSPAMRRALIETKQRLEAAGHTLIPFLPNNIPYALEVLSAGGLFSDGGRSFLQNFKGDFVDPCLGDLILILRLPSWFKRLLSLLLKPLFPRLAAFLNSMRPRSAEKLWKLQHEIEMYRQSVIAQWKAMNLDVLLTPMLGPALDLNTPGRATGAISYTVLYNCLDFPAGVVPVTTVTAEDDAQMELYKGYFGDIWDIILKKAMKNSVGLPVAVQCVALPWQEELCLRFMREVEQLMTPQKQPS
Procedure, shortened: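 Rat brain homogenate (50 μg protein) was preincubated with compound for 10 min. Then 30 min at 37 °C with 1 μM cold AEA plus 0.6 nM [3H]AEA in 50 mM Tris pH 7.4 containing 0.05% fatty-acid-free BSA. Stopped with cold CHCl3/MeOH 1:1, and the aqueous phase was counted.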

[5] = target: T4, N-acylethanolamine-hydrolyzing acid amidase (Homo sapiens, UniProt Q02083); assay: Inhibition of C-terminal His-6-tagged recombinant human spleen NAAA enzyme expressed in HEK293 cells; assay type: cell-based
T4 sequence (Q02083 whole entry): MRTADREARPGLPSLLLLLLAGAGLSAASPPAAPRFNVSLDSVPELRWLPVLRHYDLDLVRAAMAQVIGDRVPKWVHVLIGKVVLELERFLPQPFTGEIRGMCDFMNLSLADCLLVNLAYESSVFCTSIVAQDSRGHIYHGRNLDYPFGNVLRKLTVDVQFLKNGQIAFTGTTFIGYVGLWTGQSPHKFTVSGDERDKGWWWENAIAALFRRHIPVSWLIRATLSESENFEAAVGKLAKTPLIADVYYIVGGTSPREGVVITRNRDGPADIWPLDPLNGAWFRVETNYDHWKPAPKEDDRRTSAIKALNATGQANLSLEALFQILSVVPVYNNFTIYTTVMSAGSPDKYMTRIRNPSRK
Procedure, shortened: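 Stable HEK293 clone (G418 selection) expressing h-NAAA; cell pellets sonicated, then membrane fraction prepared by centrifugation with a freeze/thaw step. 10 μg protein preincubated 30 min at 37 °C with inhibitor in citrate/phosphate buffer pH 4.5 (0.1% Triton X-100, 3 mM DTT). Duplicates then given 50 μM 10-cis-heptadecenoylethanolamide for 30 min at 37 °C. Heptadecenoic acid measured by UPLC-MS; IC50 from fixed-slope nonlinear regression.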

SMILES: CCCCCCC[C@H](C)OC(=O)N[C@H]1C(=O)O[C@H]1C
Ratio IC50 [2]: 2
inhibition [3]: 45%
inhibition [4]: 19%

SMILES: CC(CCCCc1ccccc1)OC(=O)N[C@H]1C(=O)O[C@H]1C (single isomer, unassigned; diastereomer 2)
IC50 ([1]; read-out: IC50): 5100 nM

SMILES: CC(C)C(CCCCc1ccccc1)OC(=O)N[C@H]1C(=O)O[C@H]1C (single isomer, unassigned; diastereomer 2)
IC50 ([1]; read-out: IC50): 12200 nM

SMILES: CCCCCOC(=O)N[C@H]1C(=O)O[C@H]1C
IC50 ([1]; read-out: IC50): 760 nM

SMILES: C[C@@H]1OC(=O)[C@@H]1NC(=O)OCc1cccc(-c2ccccc2)c1
IC50 ([1]; read-out: IC50): 23000 nM

SMILES: C[C@@H]1OC(=O)[C@@H]1N(C)C(=O)OCCCCCc1ccccc1
IC50 [1]: Not Active

SMILES: C[C@@H]1OC(=O)[C@@H]1NC(=O)OCCCOCc1ccccc1
Ratio IC50 [2]: 2
inhibition [3]: < 10%
inhibition [4]: < 10%
IC50 [5]: 20 nM

SMILES: C[C@@H]1OC(=O)[C@@H]1NC(=O)OCCCCCc1ccccc1
Ratio IC50 [2]: 2
inhibition [3]: < 10%
inhibition [4]: < 10%

SMILES: C[C@@H]1OC(=O)[C@@H]1NC(=O)OCc1ccc(-c2ccccc2)cc1
inhibition [3]: 30%
inhibition [4]: < 10%

Further compounds by falling IC50 ([1]; read-out: IC50), results first:

IC50 ([1]; read-out: IC50): 270 nM
SMILES: CCCCCCC[C@@H](C)OC(=O)N[C@H]1C(=O)O[C@H]1C

IC50 ([1]; read-out: IC50): 90 nM
SMILES: C[C@@H]1OC(=O)[C@@H]1NC(=O)OCCCc1ccccc1

IC50 ([1]; read-out: IC50): 80 nM
SMILES: CC(C)C(CCCCc1ccccc1)OC(=O)N[C@H]1C(=O)O[C@H]1C (stereo partly drawn)

IC50 ([1]; read-out: IC50): 60 nM
SMILES: CCCCCCCC(C)OC(=O)N[C@H]1C(=O)O[C@H]1C (mixture of isomers)

IC50 ([1]; read-out: IC50): 29 nM
SMILES: CC(CCCCc1ccccc1)OC(=O)N[C@H]1C(=O)O[C@H]1C (mixture of isomers)

IC50 ([1]; read-out: IC50): 20 nM
SMILES: C[C@H]1OC(=O)[C@@H]1NC(=O)OCCCCCc1ccccc1

IC50 ([1]; read-out: IC50): 18 nM
SMILES: CC(CCCCc1ccccc1)OC(=O)N[C@H]1C(=O)O[C@H]1C (single isomer, unassigned; diastereomer 1)

Ratio IC50 [2]: 2
inhibition [3]: < 10%
inhibition [4]: < 10%
IC50 ([1]; read-out: IC50): 13 nM
SMILES: C[C@@H]1OC(=O)[C@@H]1NC(=O)OCCCCCC1CCCCC1
